Experimental data: ChEMBL document CHEMBL1782043, “Synthesis and antileishmanial activity of novel 5-(5-nitrofuran-2-y1)-1,3,4-thiadiazoles with piperazinyl-linked benzamidine substituents” (Eur J Med Chem, 2011)
The source made the active and inactive calls. No cut-off for these calls is given here.

Assays:
[1] = Cytotoxicity against mouse peritoneal macrophages after 24 hrs by MTT assay; type: cell-based, Peritoneal macrophage cell
In short: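 Peritoneal macrophages were seeded at 2 × 10⁵ cells/well and allowed to adhere. Medium was then replaced with a range of compound concentrations for 24 h at 37 °C in humidified 5% CO₂. Viability was read by MTT colorimetry. Two independent experiments were run in triplicate, and CC50 was obtained by linear regression.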

[2] = test system: Leishmania major; assay: Antileishmanial activity against promastigotes form of Leishmania major MRHO/IR/75/ER after 48 hrs by MTT assay; type: functional, organism-based
In short: (§1)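 Log-phase promastigotes (2 × 10⁶/mL) were used, from a strain passaged in BALB/c mice. They were incubated with serial drug dilutions in phenol red-free RPMI 1640 with 10% FBS, 2 mM glutamine and antibiotics, pH ~7.2, at 25 °C for 24, 48 or 72 h. MTT (0.5 mg/mL) was then added for 4 h at 37 °C. Cells were pelleted and dissolved in DMSO, with absorbance read at 492 nm. Controls received medium plus DMSO. At least two independent experiments were run in triplicate. IC50 came from linear regression, as mean ± SD.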

[3] = test system: Leishmania major; assay: Antileishmanial activity against promastigotes form of Leishmania major MRHO/IR/75/ER after 24 hrs by MTT assay; type: functional, organism-based; in short: as §1
[4] = Selectivity index, ratio of CC50 for mouse peritoneal macrophages to IC50 for promastigotes form of Leishmania major MRHO/IR/75/ER after 24 hrs by MTT assay; type: functional
[5] = test system: Leishmania major; assay: Antileishmanial activity against promastigotes form of Leishmania major MRHO/IR/75/ER after 72 hrs by MTT assay; type: functional, organism-based; in short: as §1
[6] = test system: Leishmania major; assay: Antileishmanial activity against amastigotes form of Leishmania major MRHO/IR/75/ER infected in mouse peritoneal macrophage assessed as decrease in infectivity index after 24 hrs; type: functional, organism-based
In short: (§2)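 Mouse peritoneal macrophages (1 × 10⁶/well) were grown on glass coverslips in RPMI 1640 with 10% heat-inactivated FBS, 2 mM glutamine, penicillin and streptomycin. Non-adherent cells were washed off after 1 h. Stationary-phase promastigotes (2 × 10⁶/well, 3 per macrophage) were added for 2 h at 37 °C under CO₂. Free parasites were washed away, then drug medium was added for 24 h. Cells were methanol-fixed and Giemsa-stained, with 100 cells counted per well. Infectivity index = % infected macrophages × mean parasites per infected cell. Two experiment sets were run.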

[7] = test system: Leishmania major; assay: Antileishmanial activity against amastigotes form of Leishmania major MRHO/IR/75/ER infected in mouse peritoneal macrophage assessed as decrease in macrophage infectivity after 24 hrs; type: functional, organism-based; in short: as §2
[8] = test system: Leishmania major; assay: Antileishmanial activity against amastigotes form of Leishmania major MRHO/IR/75/ER infected in mouse peritoneal macrophage assessed as decrease in number of amastigotes per macrophage after 24 hrs; type: functional, organism-based; in short: as §2

SMILES	CC50 at 24 h [1] [µM]	IC50 [2] [µM]	IC50 [3] [µM]	Ratio CC50/IC50 [4]	IC50 [5] [µM]	Activity [6]	Activity [7]	Activity [8]
Cl.N=C(NCC1CCCO1)c1ccc(N2CCN(c3nnc(-c4ccc([N+](=O)[O-])o4)s3)CC2)cc1 (centres undefined)	921	88	95	9.69	5	–	–	–
N#Cc1ccc(N2CCN(c3nnc(-c4ccc([N+](=O)[O-])o4)s3)CC2)cc1	159	86	104	1.53	32	Active	Active	Active
Cl.N=C(N)c1ccc(N2CCN(c3nnc(-c4ccc([N+](=O)[O-])o4)s3)CC2)cc1	342	111	111	3.08	26	–	–	–
COc1ccc(CNC(=N)c2ccc(N3CCN(c4nnc(-c5ccc([N+](=O)[O-])o5)s4)CC3)cc2)cc1.Cl	69	76	80	0.86	2	Active	Active	Active
O=[N+]([O-])c1ccc(-c2nnc(N3CCN(c4ccc(C5=NCCCN5)cc4)CC3)s2)o1	–	–	> 200	–	–	–	–	–
Cl.N=C(c1ccc(N2CCN(c3nnc(-c4ccc([N+](=O)[O-])o4)s3)CC2)cc1)N1CCOCC1	55	88	93	0.59	4	–	–	–
Cl.N=C(NCc1ccccc1)c1ccc(N2CCN(c3nnc(-c4ccc([N+](=O)[O-])o4)s3)CC2)cc1	546	1.9	9	60.77	0.4	Active	Active	Active
CNC(=N)c1ccc(N2CCN(c3nnc(-c4ccc([N+](=O)[O-])o4)s3)CC2)cc1.Cl	223	22	23	9.69	21	Active	Active	Active
CCNC(=N)c1ccc(N2CCN(c3nnc(-c4ccc([N+](=O)[O-])o4)s3)CC2)cc1.Cl	337	26	33	10.21	16	Active	Active	Active
O=[N+]([O-])c1ccc(-c2nnc(N3CCN(c4ccc(C5=NCCN5)cc4)CC3)s2)o1	–	–	> 200	–	–	–	–	–
CCOC(=N)c1ccc(N2CCN(c3nnc(-c4ccc([N+](=O)[O-])o4)s3)CC2)cc1	–	46	48	–	26	Active	Active	Active
CCCNC(=N)c1ccc(N2CCN(c3nnc(-c4ccc([N+](=O)[O-])o4)s3)CC2)cc1.Cl	785	5	10	78.5	0.08	Active	Active	Active
CCC(C)NC(=N)c1ccc(N2CCN(c3nnc(-c4ccc([N+](=O)[O-])o4)s3)CC2)cc1.Cl (centres undefined)	770	18	33	23.33	13	Active	Active	Active
CCCCNC(=N)c1ccc(N2CCN(c3nnc(-c4ccc([N+](=O)[O-])o4)s3)CC2)cc1.Cl	123	4	11	11.18	0.2	–	–	–
